Measurements from article PMC5376495 (ACS combinatorial science, 2017).
Where a SMILES comes first, the peptide text is derived from it. [ ]: non-standard residue; d: D form. The star is where a group is joined. Benzoyl(4-tBu) = CC(C)(C)c1ccc(C(=O)*)cc1; Lys(Et2) = CCN(CC)CCCC[C@H](N)C(=O)O

What was measured:
[1] = system: PRC2 complexes containing EED mutations (F97A, W364A, Y365A); assay: PRC2 methyltransferase assay with EED aromatic cage mutants; type: biochemical
Procedure, shortened: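 EZH2:EED:SUZ12 complexes carrying EED cage mutations made by site-directed mutagenesis, co-expressed in baculovirus-infected Sf9 cells, and FLAG-affinity purified like wild type. Reaction ran 1 h at 23 °C in 20 mM Tris-HCl pH 8, 5 mM DTT, 0.01% Triton X-100 with 1 µM 3H-SAM, 1 µM biotinylated H3(21–44), and 20 nM complex. Stopped by adding 7.5 M guanidine-HCl. Scintillation proximity read-out on streptavidin Flash-plates after 2 h. Normalised to no-compound (100%) and no-enzyme (0%) CPM.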

[2] = biological target: EED (Homo sapiens, UniProt O75530); conditions: cited from earlier work
Chain of EED (O75530 whole entry): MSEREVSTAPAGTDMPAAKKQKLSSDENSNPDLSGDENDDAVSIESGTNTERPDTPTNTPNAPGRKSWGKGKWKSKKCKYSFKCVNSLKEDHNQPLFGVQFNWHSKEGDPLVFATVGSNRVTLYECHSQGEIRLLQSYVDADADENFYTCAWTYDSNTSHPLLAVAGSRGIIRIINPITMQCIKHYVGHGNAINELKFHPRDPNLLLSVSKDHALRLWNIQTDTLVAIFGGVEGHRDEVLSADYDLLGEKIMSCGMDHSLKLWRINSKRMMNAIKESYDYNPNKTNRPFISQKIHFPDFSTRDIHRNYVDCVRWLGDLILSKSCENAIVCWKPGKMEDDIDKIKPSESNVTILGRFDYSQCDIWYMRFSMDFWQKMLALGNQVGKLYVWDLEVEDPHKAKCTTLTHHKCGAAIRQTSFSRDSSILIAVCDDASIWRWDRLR

Row | Compound | inhibition of basal catalytic activity of PRC2 with EED mutants [1] | affinity for EED in solution-based assays [2]
1 | CCCc1cc(C)[nH]c(=O)c1CNC(=O)c1cc(-c2ccc(N3CCN(C(C)C)CC3)nc2)cc2c1cnn2C(C)C [UNC1999] | completely abrogates the activity | –
2 | CCN(CC)CCCC[C@H](NC(=O)[C@H](CC(C)C)NC(=O)[C@H](C)NC(=O)[C@H](Cc1ccccc1)NC(=O)c1ccc(C(C)(C)C)cc1)C(=O)N[C@@H](CO)C(=O)OC [UNC3866] ({Benzoyl(4-tBu)}-FAL[Lys(Et2)]S-OMe) | – | lack of affinity
